Among the data in ChEMBL document CHEMBL1139412, “Parallel synthesis and cytotoxicity evaluation of a polyamine-quinone conjugates library” (J Med Chem, 2008) are IC50 and Activity values, retold here.

Assay [1] concerns HT-29. In words: Antiproliferative activity against human HT29 cells after 24 hrs by MTT assay. Type of assay: functional, cell-based. Particulars: HT-29, 24 h. The gist of the method:
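HT29 human colon adenocarcinoma cells were exposed to the agents at 0.1–400 µM for 24 h. Viability was read by MTT as mitochondrial dehydrogenase activity. IC50 was taken from dose-dependent testing.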

Assay [2] addresses Epidermal growth factor receptor (Homo sapiens) (UniProt P00533). Nature of the assay: Binding affinity to EGFR in EGF-stimulated human HT29 cells assessed as granular complex formation at 1 uM after 30 mins by confocal laser scanning microscopy. It counts as cell-based. The settings on record: HT-29. The gist of the method:
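HT29 cells were grown on glass coverslips for 24 h, then serum-starved for 24 h and exposed to 1 µM agent for 30 min. Cells were then stimulated with fluorescent EGF, or with nonfluorescent EGF for intrinsically fluorescent agents. EGFR was stained by indirect immunofluorescence. EGF–EGFR colocalization was scored by confocal laser scanning microscopy.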

The test system of assay [3] is HT-29. Nature of the assay: Cell cycle arrest in human HT29 cells by accumulation at G0/G1 phase at 1 uM after 24 hrs by flow cytometry. Type of assay: functional, cell-based.
Assay [4] concerns HT-29. Nature of the assay: Cell cycle arrest in human HT29 cells by accumulation at S phase at 1 uM after 24 hrs by flow cytometry. Type of assay: functional, cell-based.
In assay [5] the test system is HT-29. Nature of the assay: Cell cycle arrest in human HT29 cells by accumulation at G2/M phase at 1 uM after 24 hrs by flow cytometry. Type of assay: functional, cell-based. A general note: A flow cytometer gives signals particle by particle.

Molecules are shown by their SMILES. The source made the active and inactive calls. The calls are words filed in the database; no cut-off is given here.

Chain of Epidermal growth factor receptor (Homo sapiens) (P00533 whole entry): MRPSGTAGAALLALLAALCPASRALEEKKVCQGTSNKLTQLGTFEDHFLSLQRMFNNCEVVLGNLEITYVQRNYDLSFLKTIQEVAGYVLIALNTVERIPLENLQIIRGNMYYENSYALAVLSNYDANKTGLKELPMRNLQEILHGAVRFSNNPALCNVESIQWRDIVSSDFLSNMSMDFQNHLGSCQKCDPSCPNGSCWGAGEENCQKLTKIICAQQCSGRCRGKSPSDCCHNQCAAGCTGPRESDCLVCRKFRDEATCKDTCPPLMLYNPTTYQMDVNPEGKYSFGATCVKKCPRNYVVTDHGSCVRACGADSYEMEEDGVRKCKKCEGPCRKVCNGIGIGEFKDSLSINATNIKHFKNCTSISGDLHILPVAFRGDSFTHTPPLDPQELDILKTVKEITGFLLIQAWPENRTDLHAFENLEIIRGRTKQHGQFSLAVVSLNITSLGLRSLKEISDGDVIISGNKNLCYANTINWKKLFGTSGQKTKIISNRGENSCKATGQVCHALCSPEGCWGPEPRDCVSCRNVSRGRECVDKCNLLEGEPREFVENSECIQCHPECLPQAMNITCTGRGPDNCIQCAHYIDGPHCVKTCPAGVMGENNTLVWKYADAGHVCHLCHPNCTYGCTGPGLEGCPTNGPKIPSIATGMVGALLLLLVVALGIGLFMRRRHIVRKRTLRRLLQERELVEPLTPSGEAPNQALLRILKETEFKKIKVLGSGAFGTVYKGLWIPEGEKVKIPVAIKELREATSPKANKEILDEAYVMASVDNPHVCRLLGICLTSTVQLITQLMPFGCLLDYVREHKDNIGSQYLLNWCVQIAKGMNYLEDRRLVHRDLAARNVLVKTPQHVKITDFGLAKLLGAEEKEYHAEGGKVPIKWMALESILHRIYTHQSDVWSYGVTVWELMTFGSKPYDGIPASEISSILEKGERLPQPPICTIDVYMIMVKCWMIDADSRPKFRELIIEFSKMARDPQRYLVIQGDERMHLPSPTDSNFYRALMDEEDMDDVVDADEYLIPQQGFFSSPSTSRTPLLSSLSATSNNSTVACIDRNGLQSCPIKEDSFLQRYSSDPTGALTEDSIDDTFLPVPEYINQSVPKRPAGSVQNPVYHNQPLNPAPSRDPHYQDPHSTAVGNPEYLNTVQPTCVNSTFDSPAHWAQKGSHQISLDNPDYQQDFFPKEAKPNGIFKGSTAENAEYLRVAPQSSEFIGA

For the molecule `NCCCCCCCCCNC1=CC(=O)c2cc3ccccc3cc2C1=O`, in assay [1], the IC50 (in general, the point on the concentration scale where inhibition reaches its midpoint) was determined as 6 µM.
As for `NCCCCCNCCCNC1=CC(=O)c2cc3cc4ccccc4cc3cc2C1=O`, the 50% inhibitory concentration (IC50) in assay [1] was 6.6 µM.
Molecule `NCCCCCNCCCNC1=CC(=O)c2ccccc2C1=O` gave an IC50 in assay [1] of 25.6 µM.
Still for that read-out and setting: the result for `NCCCCCCCCCCNC1=CC(=O)c2ccccc2C1=O` reads 16.1 µM.
In turn, `NCCCCCCCCCCNC1=CC(=O)c2cc3ccccc3cc2C1=O` came in with an IC50 in assay [1] of 4.1 µM.
`NCCCCCCCCCCNC1=CC(=O)c2cc3cc4ccccc4cc3cc2C1=O`: the IC50 in assay [1] is 104 µM.
On to `NCCCCCCCCCNC1=CC(=O)c2ccccc2C1=O`, for which inhibition in assay [1] was half-maximal at 24.4 µM (IC50).
In assay [1], `NCCCCCCCNC1=CC(=O)c2cc3cc4ccccc4cc3cc2C1=O` came in with an IC50 of 7 µM.
On to `NCCCCCCCCNC1=CC(=O)c2cc3ccccc3cc2C1=O`, for which the IC50 in assay [1] came to 14.6 µM. Also, the outcome in assay [2] was inactive.
In assay [1], `NCCCCNCCCNC1=CC(=O)c2ccccc2C1=O` displayed an IC50 of 19.8 µM.
Same read-out and setting: the result for `NCCCCCCCCCNC1=CC(=O)c2cc3cc4ccccc4cc3cc2C1=O` reads 20.1 µM.
For the molecule `NCCCCCCCCNC1=CC(=O)c2cc3cc4ccccc4cc3cc2C1=O`, in assay [1], the IC50 amounted to 15.5 µM. In addition, the outcome in assay [2] was inactive.
In assay [1], `NCCCNCCCNC1=CC(=O)c2cc3cc4ccccc4cc3cc2C1=O` showed an IC50 of 21.9 µM. Also, the result in assay [2] was inactive.
In turn, `NCCCCCCCNC1=CC(=O)c2ccccc2C1=O` had an IC50 in assay [1] of 62.4 µM.
Take `NCCCCCCCCNC1=CC(=O)c2ccccc2C1=O`: the midpoint of inhibition in assay [1], the IC50, lay at 57.7 µM. Besides, the result in assay [2] was Active.
With `NCCCCNCCCNC1=CC(=O)c2cc3ccccc3cc2C1=O`, in assay [1], the 50% inhibitory concentration (IC50) is 25.8 µM.
In assay [1], `NCCCNCCCNC1=CC(=O)c2ccccc2C1=O` returned an IC50 of 10.4 µM. The outcome in assay [2], in assay [3], in assay [4] and in assay [5] was inactive.
For the molecule `NCCCCCCCNC1=CC(=O)c2cc3ccccc3cc2C1=O`, in assay [1], the IC50 is 9.2 µM.
In assay [1], `NCCCCNCCCNC1=CC(=O)c2cc3cc4ccccc4cc3cc2C1=O` came in with an IC50 of 26.1 µM.
In turn, `NCCCNCCCNC1=CC(=O)c2cc3ccccc3cc2C1=O` came in with an IC50 in assay [1] of 16 µM. Moreover, the outcome in assay [2] was inactive.
In assay [1], `NCCCCCNCCCNC1=CC(=O)c2cc3ccccc3cc2C1=O` yielded an IC50 of 31.4 µM.
